Hits are enriched below; roughly 3.7% of the tested compounds scored in any of these assays.
p47phox inh: p47phox/p22phox peptide binding inhibitors, primary screen, biochemical, uHTS, NADPH oxidase regulatory subunit. fluorescence polarization, 2 h. inhibition, % at 24.7 µM. 0.53% of 220,000 active;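 also: 0% = p47phox with labelled peptide and 100% = labelled peptide alone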
WT yeast gro inh: growth inhibition of WT strain, primary screen, mitochondrial fusion inhibitor project, WT and mutant strains, chemical genetic; 2.1% of 190,000 active; mitochondrial fusion phenotypic screen; inhibition, % at 10 µM; in the data active = inhibition above about 58%; tested in S. cerevisiae
EBV gp42 block: Epstein-Barr virus gp42 inhibitors, primary screen, biochemical, uHTS, fluorescence polarization | inhibition, % (tested at 21.74 µM) | 0.42% of 220,000 active | Fluorescence polarization binding assay, mP read-out | AID 1085, 2008 | Glycoprotein 42 (Epstein-Barr virus (strain AG876)), Q1HVG2; in the data active = inhibition above about 50%
Target sequence (Q1HVG2 whole entry, looked up): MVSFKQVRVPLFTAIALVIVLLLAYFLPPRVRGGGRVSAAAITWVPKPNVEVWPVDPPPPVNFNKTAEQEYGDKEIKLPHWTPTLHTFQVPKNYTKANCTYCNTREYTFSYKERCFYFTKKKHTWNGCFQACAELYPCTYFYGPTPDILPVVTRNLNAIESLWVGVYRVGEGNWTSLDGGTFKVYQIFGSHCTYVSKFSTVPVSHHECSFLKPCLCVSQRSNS
14-3-3 Bad inh: inhibitors of 14-3-3 zeta/Bad binding, primary screen, biochemical, TR-FRET, bovine 14-3-3 zeta; inhibition, % at 21.7 µM; TR-FRET 14-3-3zeta/Dy647-pBad peptide displacement, 1 h; 14-3-3 protein zeta/delta (Bos taurus), P63103; AID 781, 2007; 0.71% of 220,000 active;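 active = inhibition above about 70%, limit read from the data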;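 also: 0% = full 14-3-3 plus peptide FRET controls and 100% = background without 14-3-3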
eIF4E-4G inh: eIF4E–eIF4G protein interaction inhibitors, primary screen, biochemical, uHTS, TR-FRET, eIF4GI fragment | TR-FRET eIF4E-eIF4GI(517-606) binding, 2 h | inhibition, % at 21.7 µM | 0.37% of 220,000 active | AID 782, 2007;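 also: 0% = full FRET control wells and 100% = background wells lacking eIF4GI fragment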
RBBP9 inhibitor: human RBBP9 inhibitors, primary screen, biochemical, fluorescence polarization, FP-Rh probe, HTS; Serine hydrolase RBBP9 (Homo sapiens), O75884; recombinant RBBP9; inhibition, % at 7.94 µM; 0.2% of 220,000 active; AID 1515, 2009;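 active = inhibition above the campaign mean of all tested compounds plus 3 SD, cut at about 14% in these data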;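 also: plate controls were DMSO wells with RBBP9 for no effect and wells lacking RBBP9 protein for full effect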
Target sequence (O75884 whole entry, looked up): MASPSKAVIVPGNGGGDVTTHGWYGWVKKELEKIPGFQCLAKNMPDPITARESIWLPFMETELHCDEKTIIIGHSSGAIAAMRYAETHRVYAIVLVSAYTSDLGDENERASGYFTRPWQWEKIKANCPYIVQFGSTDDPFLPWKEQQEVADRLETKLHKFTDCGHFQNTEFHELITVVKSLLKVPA
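Controls: DMSO-treated enzyme wells and wells lacking RBBP9 | Material: RBBP9 protein | Technique: Fluorescence polarization | Replication: Single well per compound, no replicates | Buffer or medium: Tris-NaCl-Pluronic buffer, pH 8.0 | Timing: 30 min compound preincubation, 45 min probe labeling, 25 °C | Read-out basis: Percent inhibition from mP, scaled between DMSO and no-protein wells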
Numbers without * were called inactive; x = not tested or not shown.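 The calls were made as follows, unless noted: active = inhibition above about 30% (limit read from the data); inactive = the rest.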

SMILES	p47phox inh	WT yeast gro inh	EBV gp42 block	14-3-3 Bad inh	eIF4E-4G inh	RBBP9 inhibitor
CCCCN(C(=O)c1ccc(NC(=O)C(C)C)cc1)c1ccccc1	-20	-4	-5	-9	-7	-7
O=C(CSc1c2c(nc3ccccc13)CCCC2)NCc1ccco1	13	13	-6	-4	1	-1
Nc1cc(=O)[nH]c(=S)n1-c1ccccc1	9	59*	-16	0	3	-11
O=c1oc(Nc2cccc(F)c2)nc2ccccc12	-14	78*	-17	-8	6	-3
COc1ccc(CN(CC2CCC(C(=O)O)CC2)C(=S)Nc2cc(Cl)ccc2OC)cc1 (stereo not drawn)	5	-10	5	-3	-1	-10
Cc1oc(-c2ccc(Cl)cc2)nc1CN1CCC(C(=O)N2CCN(Cc3ccccc3)CC2)CC1	1	27	-6	3	-3	-2
CN(C)c1ccnc2sc(C(N)=O)c(N)c12	-4	-10	-9	5	5	-1
CC/C(=C/c1sc2ccc(C)cc2[n+]1CCCS(=O)(=O)[O-])SC	-5	1	-4	-2	-6	1
Cc1cc(C)nc(NS(=O)(=O)c2ccc(NC(=O)c3ccc4c(c3)OCCO4)cc2)n1	0	-1	-15	1	2	-1
Cc1ccc(NC2=C(Cl)C(=O)c3ccccc3C2=O)cc1	-16	15	5	-1	0	-10
CC(=O)Nc1ccc(S(=O)(=O)Nc2nnc(CC(C)(C)C)s2)cc1	-2	-5	3	2	1	-4
CC1(C)CC(CCN(Cc2ccccc2)C(=O)c2ccco2)(c2ccccc2)CCO1 (stereo not drawn)	-37	63*	-3	-3	1	-5
COC(=O)C1c2ccccc2-c2ccccc21	10	14	1	78*	2	-3
Cc1ccc(OCc2nc(-c3ccccn3)no2)c(Br)c1	-8	6	3	-7	2	-1
CCCc1c(O)c2ccccc2n(-c2ccccc2)c1=O	-17	-16	-18	5	-3	-1
Cn1nc(-c2ccc(Cl)cc2)nc2c(=O)n(C)c(=O)nc1-2	-6	-12	54*	-6	1	-2
C/C(=N\S(=O)(=O)c1ccc(C)cc1)N(C)C	2	x	-3	11	-6	6
CCCc1cc(=O)n2c([nH]c3ccccc32)c1C#N	48*	25	-23	3	12	-9
COc1ccc(/C=C2\N=C(c3c(-c4ccccc4)noc3C)OC2=O)cc1OC	-1	-13	57*	10	-8	7
CCCC[C@@H]1CNC(=S)N1CCc1cccc(F)c1	-11	65*	-7	-4	-1	2
O=C(C(c1ccccc1)c1ccccc1)N1CCN(Cc2ccccn2)CC1	-10	6	-9	71*	-1	-6
N#CC(C#N)=C1C=C2C=C(N3CCCCC3)CCC2CC1 (stereo not drawn)	113*	1	-102	-14	0	-1
COc1ccccc1CNC(=O)c1ccc(-c2ccccc2Cl)o1	-14	52	-14	0	6	-12
CC1/C(=N/O)CC(c2ccccc2)NC1c1ccccc1 (stereo not drawn)	-7	25	-2	1	0	0
CCn1c(O)c(/C=C2\C=NN=C2c2ccccc2)sc1=S	-11	x	-19	4	-1	-8
SMILES	p47phox inh	WT yeast gro inh	EBV gp42 block	14-3-3 Bad inh	eIF4E-4G inh	RBBP9 inhibitor
Cn1c(C(C#N)C2=C(Cl)C(=O)N(c3ccccc3)C2=O)nc2ccccc21 (stereo not drawn)	48*	20	20	10	-17	2
Cn1c(=O)c2c(ncn2CCC(=O)N/N=C/c2cccnc2)n(C)c1=O	-4	x	-8	-15	-5	-6
Cn1cccc1/C=N/n1c(-c2ccc(Cl)cc2Cl)n[nH]c1=S	-4	71*	-13	1	3	0
O=C(NNS(=O)(=O)c1ccccc1[N+](=O)[O-])c1ccc(O)cc1	42*	6	-27	7	22	4
O=C(Oc1ccc(-c2cnc3ccccc3n2)cc1)c1cc([N+](=O)[O-])ccc1Cl	35*	-10	-17	69	-1	0
CC1CCCN(C(=O)c2ccc3c(=O)n(C4CCCC4)c(=S)[nH]c3c2)C1 (stereo not drawn)	2	98	-3	-7	-4	0
NC(=O)c1cc2ccc(O)cc2oc1=NCc1ccccc1	-5	-8	108*	3	3	-2
Cc1cc(C)cc(Oc2nn[nH]n2)c1	1	-22	-14	71*	-2	1
CN(C)c1ccc(NC(=O)CN2CCC(N3CCCCC3)CC2)cc1	-1	0	-30	75*	-5	7
NC(=O)C1CCCN(Cc2ccc(Cl)cc2)C1 (stereo not drawn)	-3	-8	-13	72*	4	-6
COc1ccccc1-n1cnnc1SCC(=O)Nc1cc(C(C)(C)C)nn1-c1ccccc1	-5	78*	-12	-4	-3	-1
CCn1ccnc1CN(C)Cc1cn(-c2ccc(C)cc2)nc1-c1cccc(C)c1	-7	68*	4	-5	-1	-7
CC(=O)N1C(C)(C)CC(=NOC(=O)c2ccccc2)CC1(C)C	-1	-11	-2	92*	-1	-4
CC1=CC(=O)c2c(O)ccc(O)c2C1=O	-23	35	116*	91*	63*	16*
CCOC(=O)C1CCN(CC(=O)Nc2c(C(=O)OC)[nH]c3cccc(Cl)c23)CC1	-5	12	-19	3	3	-9
O=C1NC(=S)N(C(=O)c2ccc(F)cc2)/C1=C/c1ccccc1	-127	38	-43	32	7	1
Cc1nc2cc(Nc3ccncc3)ccc2s1	0	-15	-7	-6	0	-7
O=C(O)c1ccc(/C=N/N2CCN(Cc3cccc4ccccc34)CC2)cc1	-13	-12	-8	94*	1	-3
CCOC(=O)C1=C(c2ccccc2)NC(=O)NC1c1cc(Cl)c(O)c(OC)c1 (stereo not drawn)	-4	11	-3	4	3	-5
O=C(C1CCC1)N1CCN(Cc2ccccc2)CC1	5	7	-12	12	5	1
CC(C)c1nnc(NC(=O)C2CCCN2C(=O)Nc2ccccc2F)s1 (stereo not drawn)	-3	2	-3	2	2	-13

Screens (PubChem)
